CHRM4 agonist – agonists of human muscarinic M4 receptor (CHRM4); P08173; CHO-K1 hM4/Gqi5, Fluo-8 calcium fluorescence; vehicle 0%, full acetylcholine response 100%; activation, % at 3 µM; 360,000 compounds, 0.14% hits; AID 624127;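 active = activation above the run mean over all test wells plus 3 SD, cut at about 32% in these data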;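 note: peak over basal fluorescence ratio per well then scaled between controls; 0% = DMSO wells and 100% = acetylcholine at EC100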
CHRM4 PAM – CHRM4 positive allosteric modulation; P08173; CHO-K1 hM4/Gqi5, Fluo-8 calcium fluorescence, ACh EC20; 0% = ACh EC20, 100% = maximal ACh; activation, % at 3 µM; 360,000 compounds, 0.4% hits; AID 624126;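 active = activation above its plate's cutoff, the mean activation of sample wells plus 3 SD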
CHRM5 antagonist – CHRM5 antagonism in calcium assay | P08912 | CHO-hM5 cells, Fluo-8 calcium fluorescence, ACh EC80 | inhibition, % at 3 µM | 360,000 compounds, 0.59% hits | AID 624040;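 active = inhibition above a per-plate cutoff, the mean of that plate's test compounds plus 3 SD, cut at about 27% in these data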;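 note: 0% = acetylcholine EC80 with DMSO and 100% = DMSO without agonist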
Target sequence (P08912 whole entry, looked up): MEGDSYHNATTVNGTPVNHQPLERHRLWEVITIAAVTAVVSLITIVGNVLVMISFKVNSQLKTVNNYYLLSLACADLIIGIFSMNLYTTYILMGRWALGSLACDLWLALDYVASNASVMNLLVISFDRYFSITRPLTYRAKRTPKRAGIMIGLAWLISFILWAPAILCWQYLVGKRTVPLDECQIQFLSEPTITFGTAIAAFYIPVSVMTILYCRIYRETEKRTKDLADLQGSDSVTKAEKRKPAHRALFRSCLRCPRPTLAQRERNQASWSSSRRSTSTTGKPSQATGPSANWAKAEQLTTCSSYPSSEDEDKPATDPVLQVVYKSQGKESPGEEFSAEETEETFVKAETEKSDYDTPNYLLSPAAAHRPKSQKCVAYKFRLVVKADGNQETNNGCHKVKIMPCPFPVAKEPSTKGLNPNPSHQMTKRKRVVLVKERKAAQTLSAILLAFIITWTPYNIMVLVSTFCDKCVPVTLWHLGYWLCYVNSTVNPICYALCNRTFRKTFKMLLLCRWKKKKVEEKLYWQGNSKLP
M5 PAM – potentiates acetylcholine response at human M5 receptor | CHO-K1 hM5, Fluo-8 calcium, ACh EC20 PAM; 0% = ACh EC20, 100% = ACh EC100 | activation, % at 3 µM | 360,000 compounds, 0.3% hits | AID 624038;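 active = activation above the run cutoff, the mean activation of all test compounds plus 3 SD, cut at about 18% in these data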
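System: CHO-K1 hM5 cells. Reagent: acetylcholine, EC20 level. Compound dosing: single dose, 3 µM nominal final test concentration. Timing: Post-acetylcholine fluorescence recording 140 s. Detection: Fluo-8 calcium fluorescence. Read-out: % activation, ACh-normalized. Benchmarks: ACh EC20 and EC100 wells. Repeats: singlicate, one well per test compound.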
CHRM5 agonist – agonists of human muscarinic M5 receptor (CHRM5); CHO-K1 hM5 cells, Fluo-8 calcium fluorescence; 0% DMSO wells, 100% maximal acetylcholine response; 360,000 compounds, 0.19% hits; activation, % at 3 µM;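 active = activation above the run's mean over test compounds plus 3 SD, cut at about 23% in these data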;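 note: signal is peak over basal fluorescence ratio across the kinetic read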
CHRM4 antagonist – blocks acetylcholine activation of human M4 receptor; P08173; CHO-hM4 cells, ACh EC80, Fluo-8 calcium fluorescence; inhibition, % at 3 µM; 360,000 compounds, 0.73% hits; AID 624125;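 active = inhibition above its plate's cutoff, the mean inhibition of sample wells plus 3 SD, cut at about 27% in these data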;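 note: 0% = acetylcholine EC80 with DMSO and 100% = DMSO without agonist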
Active calls of the source: *. A selection: hits, their analogues and other compounds. The true share with any hit is near 1.8%.

SMILES	CHRM4 agonist	CHRM4 PAM	CHRM5 antagonist	M5 PAM	CHRM5 agonist	CHRM4 antagonist
CCOC(=O)[C@H]1[C@H]2COc3ccc(OC)cc3[C@@H]2N2C(=O)CN(Cc3ccc(F)cc3)C(=O)[C@@]12C	6.4	-16.0	10.4	-11.0	-11.1	41.8*
Cn1c(C(=O)NC2CC2)cc2c(=O)n(C)c3ccccc3c21	25.1	30.6*	0.7	-4.1	1.4	4.7
CC(CN1CCCCC1)OC(=O)/C=C/c1ccccc1 (stereo not drawn)	1.5	-0.1	0.1	-0.2	-0.4	2.9
CSc1ccccc1NC(=O)CSCc1nc2sc(C)c(C)c2c(=O)[nH]1	1.1	-2.3	-4.1	3.6	1.9	7.6
Cc1ccc(S(=O)(=O)N2CCCCC2c2cccnc2)c(C)c1C (stereo not drawn)	1.5	-14.5	2.9	-4.0	-7.4	-3.5
NC(=O)c1ccsc1NC(=O)COC(=O)Cc1cccc2ccccc12	22.2	-14.3	54.8*	-21.0	7.9	61.1*
O=C1CC(NS(=O)(=O)c2ccc3ccccc3c2)CN1c1ccccc1 (stereo not drawn)	3.3	4.5	7.0	-0.2	0.5	-5.4
O=C(CCN1CCCCC1)c1ccccc1	-0.5	6.4	-0.5	-0.8	-0.2	-1.1
COc1cc(/C=C2\COC/C(=C\c3ccc(O)c(OC)c3)C2=O)ccc1O	11.1	-8.1	10.2	-15.9	-12.2	5.5
CCc1c(C2(O)CCCCC2)[nH]c2cc(C(F)(F)F)ccc12	0.6	-15.6	10.1	-22.9	-5.7	41.6*
O=C(NCC1OCCCN1S(=O)(=O)c1ccc(F)cc1)C(=O)NC1CCCC1 (stereo not drawn)	1.8	-1.9	5.5	-2.0	-2.6	-2.4
Cc1ccc(C(=O)OCC(=O)NCc2ccc(Cl)cc2Cl)o1	0.7	5.3	11.1	-1.3	-4.3	10.2
Cc1ccc(S(=O)(=O)CCc2nc3ccccc3[nH]2)cc1	1.9	-6.2	10.0	-1.2	0.4	0.6
CCC1CCCCN1CCCNC(=O)c1cn(CC)c2ccc(S(=O)(=O)N3CCc4ccccc4C3)cc2c1=O (stereo not drawn)	-0.6	-22.5	5.4	0.3	-14.8	31.3*
CC(C)n1nnnc1C1c2ccccc2C(=O)N1C1CC1 (stereo not drawn)	1.0	13.6	6.7	-8.4	-1.7	-21.4
CCSc1nc(-c2ccco2)ccc1C#N	0.6	7.7	-2.5	46.0*	-5.7	-15.1
COn1c(-c2ccc(Cl)cc2)nc2ncccc21	-1.2	2.2	-2.9	2.9	-3.5	-5.5
Cc1cccc(C)c1-n1c(C)cc(/C=C2\NC(=O)NC2=O)c1C	0.0	35.5*	-3.5	-0.1	-2.4	1.0
Nc1ncnc2c1ncn2[C@@H]1O[C@H](C(=O)N2CCN(c3ccc(Cl)cn3)CC2)[C@@H](O)[C@H]1O	0.1	2.6	6.2	6.2	0.8	-2.5
CN(C)c1ccc(C(=O)OCC(=O)NC2CCCCC2)cc1	2.1	0.9	-15.4	34.9*	1.2	-16.4
Clc1cccc2sc(N3CCCC3)nc12	0.4	3.2	-1.4	-1.0	-2.3	-3.4
Cc1noc(C)c1COc1ccc(CC(=O)NCCc2ccccn2)cc1	0.8	-2.7	-0.4	3.6	-4.3	7.2
O=C(OC1CCCCC1=O)c1ccc(F)c(S(=O)(=O)N2CCOCC2)c1 (stereo not drawn)	2.1	-2.2	0.2	-3.0	4.5	-0.3
O=C(NNC(=O)c1cc2cc3ccccc3nc2s1)c1cccc(Cl)c1	1.2	29.8*	5.4	13.4	-2.2	2.6
CCc1nc2ccc(C(=O)NCCc3ccccn3)cn2c1N(CC)Cc1cccc(Br)c1	10.5	-10.6	4.2	-6.7	0.2	0.7
SMILES	CHRM4 agonist	CHRM4 PAM	CHRM5 antagonist	M5 PAM	CHRM5 agonist	CHRM4 antagonist
CC1CCCC(C)N1C(=O)c1ccccc1Nc1ccc(SC(F)F)cc1 (stereo not drawn)	-1.5	-1.5	-6.0	22.4*	-5.8	-7.3
CCOc1ccc(C(=O)NCC(C)CN(C)C)cc1OCC (stereo not drawn)	0.5	7.7	17.8	22.3*	-2.0	-3.3
COc1cccc(Nc2nc(C(N)Cc3ccc(F)cc3)cs2)n1 (stereo not drawn)	35.1*	6.2	1.7	4.4	11.1	13.8
COC(=O)c1ccc2nc(-c3ccc(F)cc3)c(Cc3cccc(Cl)c3)n2c1	1.6	-12.9	76.6*	-24.2	-4.8	35.5*
CC(C)n1cc(C(=O)c2ccccc2O)cc(C#N)c1=O	4.0	13.3	-1.1	7.4	3.7	-7.4
O=C(NCCc1ccc(Cl)cc1)C1CCN(S(=O)(=O)c2ccc(Br)s2)CC1	4.8	-1.2	7.3	-1.4	3.4	-5.2
O=C(NCc1ccccc1)NC12CC3CC(CC(C3)C1)C2	-1.0	-3.0	-11.3	19.7*	-0.2	-17.4
O=C1CCCN2N=C(SCC(=O)Nc3cccc(C(F)(F)F)c3)SC2=N1	13.8	-14.3	35.9*	-12.8	5.8	12.1
CC1C(=O)N(Cc2cn(CCC3OCCCO3)nn2)CCS(=O)(=O)N1Cc1ccc(-c2ccc(Cl)c(Cl)c2)cc1 (stereo not drawn)	21.0	-12.4	35.9*	-18.0	7.0	39.9*
O=C(CC(Sc1ccc(Br)cc1)C(=O)O)c1ccc(F)cc1 (stereo not drawn)	1.1	-7.5	-1.3	1.1	-5.5	-2.6
COc1ccc(C(=O)N/C(=C\c2cn(S(=O)(=O)N(C)C)c3ccccc23)C(=O)N2CCCC2)cc1	4.1	0.7	-5.1	-0.6	2.7	4.4
CC(C)OCCCNc1ncnc2c1[nH]c1ccccc12	24.1	-11.6	29.6*	-28.1	5.1	13.3
Cc1ccc(CNC(=O)COC(=O)c2ccc(S(=O)(=O)N3CCCC3)cc2)cc1	2.4	1.8	2.4	22.4*	-7.8	-0.4
CCCC[n+]1ccn(-c2nc3c([N+](=O)[O-])cccc3n2C)c1	0.3	0.2	10.8	0.0	-4.7	5.5
CNCCCN1c2ccccc2CCc2ccccc21	10.1	-18.7	84.6*	-18.7	1.0	36.1*
CCOc1ccccc1NC(=O)COC(=O)Cc1cccs1	-2.7	-15.5	-13.1	6.2	-1.6	99.5*
Cc1cccc(NC(=O)CSCC(=O)NNC(=O)c2ccoc2C)c1	0.8	22.6*	-3.4	-5.2	-3.1	0.2
CN(C)C(=O)c1cccc(-c2cccc(-c3nc(C(=O)NCc4ccccc4)cc4c3[C@H](CCO)N(S(=O)C(C)(C)C)C4)c2)c1 (stereo partly drawn)	-0.3	-5.8	2.1	-3.8	2.1	-2.6
Cc1cc(-c2ccc(C(C)C)c(S(=O)(=O)Nc3ccccn3)c2)on1	1.8	4.0	17.4	-6.5	-4.1	-7.1
CCCCCCCCN1N=N[C@H]2[C@H]1[C@@H]1C[C@H]2N(C(=O)OC(C)(C)C)O1	2.6	-15.2	3.4	-10.5	-3.3	30.8*
CCOC(=O)c1nn(-c2ccc(F)cc2)c(=O)cc1OCC(=O)Nc1cccc(C)c1	-0.5	24.2*	-5.5	-5.1	5.2	-25.8
CC(=O)NC(c1cccc(F)c1)c1nc(-c2cccc(C(F)(F)F)c2)cs1 (stereo not drawn)	0.1	2.5	3.8	-2.9	-2.4	0.9
